The values below come from ChEMBL document CHEMBL1130135, “Use of conformationally restricted benzamidines as arginine surrogates in the design of platelet GPIIb-IIIa receptor antagonists” (J Med Chem, 1997).

pIC50: −log10 of the molar value.

Integrin alpha-V/beta-3, sequence (P05106 27-788 limits assumed): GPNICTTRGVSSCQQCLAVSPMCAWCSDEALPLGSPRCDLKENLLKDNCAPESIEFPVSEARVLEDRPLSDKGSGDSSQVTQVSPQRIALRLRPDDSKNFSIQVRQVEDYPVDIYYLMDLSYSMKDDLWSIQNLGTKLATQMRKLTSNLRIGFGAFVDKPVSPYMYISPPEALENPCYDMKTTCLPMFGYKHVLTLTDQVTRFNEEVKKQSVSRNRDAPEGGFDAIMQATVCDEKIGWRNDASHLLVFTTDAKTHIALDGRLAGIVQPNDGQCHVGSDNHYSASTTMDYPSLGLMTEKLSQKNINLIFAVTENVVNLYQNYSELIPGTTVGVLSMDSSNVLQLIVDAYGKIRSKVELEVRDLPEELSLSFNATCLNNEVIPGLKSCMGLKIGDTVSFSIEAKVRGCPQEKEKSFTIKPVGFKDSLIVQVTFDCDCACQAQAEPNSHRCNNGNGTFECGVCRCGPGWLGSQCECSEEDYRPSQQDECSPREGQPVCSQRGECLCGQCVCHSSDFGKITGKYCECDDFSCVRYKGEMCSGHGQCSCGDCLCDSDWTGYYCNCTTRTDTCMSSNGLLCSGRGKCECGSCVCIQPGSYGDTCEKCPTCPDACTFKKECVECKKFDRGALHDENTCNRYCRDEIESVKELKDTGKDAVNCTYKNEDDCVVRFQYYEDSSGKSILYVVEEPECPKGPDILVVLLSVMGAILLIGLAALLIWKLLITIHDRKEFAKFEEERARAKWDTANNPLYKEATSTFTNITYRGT
Integrin alpha-V/beta-3, sequence (P06756 31-889 limits assumed): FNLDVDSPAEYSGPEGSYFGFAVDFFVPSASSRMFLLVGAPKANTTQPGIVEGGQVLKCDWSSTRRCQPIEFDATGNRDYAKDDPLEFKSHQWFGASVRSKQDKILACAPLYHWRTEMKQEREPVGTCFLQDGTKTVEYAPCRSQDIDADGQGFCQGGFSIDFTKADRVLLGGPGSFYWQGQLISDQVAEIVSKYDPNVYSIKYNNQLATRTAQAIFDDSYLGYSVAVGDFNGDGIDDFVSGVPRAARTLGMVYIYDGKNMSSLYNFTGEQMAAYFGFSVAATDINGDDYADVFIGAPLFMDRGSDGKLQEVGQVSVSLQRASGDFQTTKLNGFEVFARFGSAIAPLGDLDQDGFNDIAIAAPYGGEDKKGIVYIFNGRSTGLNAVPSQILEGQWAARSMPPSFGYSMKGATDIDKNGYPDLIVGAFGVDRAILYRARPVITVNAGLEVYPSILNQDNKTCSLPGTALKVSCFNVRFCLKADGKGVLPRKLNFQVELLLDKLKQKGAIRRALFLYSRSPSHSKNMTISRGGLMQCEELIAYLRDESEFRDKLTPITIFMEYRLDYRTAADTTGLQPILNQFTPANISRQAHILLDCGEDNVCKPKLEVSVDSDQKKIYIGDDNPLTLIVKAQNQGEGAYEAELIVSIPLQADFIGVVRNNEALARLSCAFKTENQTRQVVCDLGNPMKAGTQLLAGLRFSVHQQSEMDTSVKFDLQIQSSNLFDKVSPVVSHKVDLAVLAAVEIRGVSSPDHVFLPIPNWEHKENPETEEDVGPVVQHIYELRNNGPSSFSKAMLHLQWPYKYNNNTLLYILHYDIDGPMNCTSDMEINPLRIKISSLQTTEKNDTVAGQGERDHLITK
Integrin alpha-V/beta-3, sequence (P06756 891-1048 limits assumed): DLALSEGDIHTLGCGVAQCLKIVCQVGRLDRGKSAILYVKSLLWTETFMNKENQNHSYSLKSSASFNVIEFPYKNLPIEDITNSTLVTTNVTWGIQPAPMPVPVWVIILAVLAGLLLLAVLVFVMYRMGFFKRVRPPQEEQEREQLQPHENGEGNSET
T1 sequence (P05106 27-788 limits assumed): as the sequence (P05106 27-788 limits assumed) above
T1 sequence (P08514 32-887 limits assumed): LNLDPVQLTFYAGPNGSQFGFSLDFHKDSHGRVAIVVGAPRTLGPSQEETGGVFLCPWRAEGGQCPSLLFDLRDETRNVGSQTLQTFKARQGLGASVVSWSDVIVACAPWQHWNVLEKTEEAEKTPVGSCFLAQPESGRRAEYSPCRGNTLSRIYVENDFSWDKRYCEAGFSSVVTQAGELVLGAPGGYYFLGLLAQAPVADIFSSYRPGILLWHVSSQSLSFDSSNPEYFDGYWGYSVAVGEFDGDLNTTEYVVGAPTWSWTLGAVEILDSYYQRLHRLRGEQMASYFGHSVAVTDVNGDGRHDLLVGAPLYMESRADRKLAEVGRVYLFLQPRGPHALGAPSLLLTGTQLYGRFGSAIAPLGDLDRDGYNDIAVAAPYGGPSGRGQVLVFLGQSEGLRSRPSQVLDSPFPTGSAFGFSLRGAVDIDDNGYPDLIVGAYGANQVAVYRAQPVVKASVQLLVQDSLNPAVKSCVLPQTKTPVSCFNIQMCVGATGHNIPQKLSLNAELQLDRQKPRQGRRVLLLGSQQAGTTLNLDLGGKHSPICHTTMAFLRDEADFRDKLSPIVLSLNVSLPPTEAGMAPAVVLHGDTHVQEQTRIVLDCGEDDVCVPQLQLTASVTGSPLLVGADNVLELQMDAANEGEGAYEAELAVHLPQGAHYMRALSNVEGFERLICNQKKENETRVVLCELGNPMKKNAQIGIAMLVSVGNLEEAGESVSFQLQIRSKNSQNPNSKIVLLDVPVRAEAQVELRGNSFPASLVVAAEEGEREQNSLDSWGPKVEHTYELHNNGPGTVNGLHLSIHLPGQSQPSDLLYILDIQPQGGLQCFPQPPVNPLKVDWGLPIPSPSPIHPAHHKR
T1 sequence (P08514 891-1039 limits assumed): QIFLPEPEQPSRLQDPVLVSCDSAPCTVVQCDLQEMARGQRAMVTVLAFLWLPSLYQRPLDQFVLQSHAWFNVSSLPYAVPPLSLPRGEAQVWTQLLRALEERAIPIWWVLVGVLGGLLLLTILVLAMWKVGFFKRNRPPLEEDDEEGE

The target of one experiment is T1, Integrin alpha-IIb/beta-3 (Homo sapiens, UniProt P05106+P08514). As to the kind of experiment: Antagonism of fibrinogen binding to a purified human fibrinogen receptor preparation. The experiment is classed as protein-complex assay. The method in brief:
(§1)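 ELISA on purified human platelet GPIIb-IIIa with biotinylated fibrinogen as the ligand. Bound fibrinogen was detected with alkaline phosphatase-labeled goat anti-biotin and p-nitrophenyl phosphate substrate. Some runs added BSA at 4.5% (w/v) as a stand-in for plasma albumin.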
Turning to `N=C(N)c1ccc2[nH]c(C(=O)NCCCC(=O)NCC(=O)O)cc2c1`, the negative logarithm of the IC50 (pIC50) (commonly the negative decadic logarithm of the IC50, by convention in mol/L) was 5.13.

Compound `CCC(CCCCNC(=O)c1cc2cc(C(=N)N)ccc2[nH]1)CC(=O)O` (stereo not drawn) had a negative-log IC50 (pIC50) of 6.36.

Compound `N=C(N)c1ccc2[nH]c(C(=O)NCC(=O)NCCCC(=O)O)cc2c1` showed a pIC50 of 5.00.

`Cc1c(C(=O)NCCCCCCC(=O)O)[nH]c2ccc(C(=N)N)cc12` had a negative-log IC50 (pIC50) of 5.77.

For `N=C(N)c1ccc2[nH]c(C(=O)NCc3ccc(CCC(=O)O)cc3)cc2c1`, the pIC50 was 5.40.

For `CCCCCCC(CCCCNC(=O)c1cc2cc(C(=N)N)ccc2[nH]1)CC(=O)O` (stereo not drawn), the negative logarithm of the IC50 (pIC50) was 6.23.

Compound `CCC(CCCCCNC(=O)c1cc2cc(C(=N)N)ccc2[nH]1)C(=O)O` (stereo not drawn) gave a pIC50 of 4.57.

`N=C(N)c1ccc(OCC(=O)NCCCCCCC(=O)O)cc1` showed a negative logarithm of the IC50 (pIC50) of 5.96.

In turn, `CC(CCCCNC(=O)c1cc2cc(C(=N)N)ccc2[nH]1)CC(=O)O` (stereo not drawn) had a negative logarithm of the IC50 (pIC50) of 6.51.

Regarding `N=C(N)c1ccc2sc(C(=O)NCCCCCCC(=O)O)cc2c1`, the pIC50 was 6.07.

The compound `N=C(N)c1ccc2oc(C(=O)NCCCCCC(=O)O)cc2c1` showed a negative-log IC50 (pIC50) of 5.64.

The compound `N=C(N)c1ccc2c(C(=O)NCCCCCCC(=O)O)[nH]nc2c1` had a negative logarithm of the IC50 (pIC50) of 7.70.

In the case of `CC(CCCCCNC(=O)c1cc2cc(C(=N)N)ccc2[nH]1)C(=O)O` (stereo not drawn), the pIC50 is 5.16.

On to `N=C(N)c1ccc2[nH]c(C(=O)NCCC(=O)NCCC(=O)O)cc2c1`, for which the negative logarithm of the IC50 (pIC50) is 6.12.

With `N=C(N)c1ccc2cc(C(=O)NCCCCCCC(=O)O)oc2c1`, the pIC50 was 5.96.

On to `Cn1c(C(=O)NCCCCCCC(=O)O)cc2cc(C(=N)N)ccc21`, for which the pIC50 was 5.54.

The compound `CCCCC(CCCCNC(=O)c1cc2cc(C(=N)N)ccc2[nH]1)CC(=O)O` (stereo not drawn) gave a negative-log IC50 (pIC50) of 6.10.

`CN(CCCCCCC(=O)O)C(=O)c1cc2cc(C(=N)N)ccc2[nH]1` showed a negative logarithm of the IC50 (pIC50) of 6.47.

`N=C(N)c1ccc2[nH]c(C(=O)NCCCCC(CC(=O)O)c3ccccc3)cc2c1` (stereo not drawn) showed a pIC50 of 6.34.

The next experiment addresses T1, Integrin alpha-IIb/beta-3. Put plainly: Inhibition of fibrinogen binding to purified Fibrinogen Receptor preparation in enzyme-linked immunosorbent assay (ELISA). The experiment is classed as protein-complex assay. The essentials:
as §1
For orientation: An ELISA detects its analyte on a solid surface through an enzyme-linked reagent.
`N=C(N)c1ccc2oc(C(=O)NCCCCCCCC(=O)O)cc2c1` had a negative-log IC50 (pIC50) of 5.48.

The next experiment has as its target Integrin alpha-V/beta-3 (Homo sapiens, UniProt P05106+P06756). Put plainly: Inhibition of adhesive protein binding to alphaV-beta3 vitronectin receptor using ELISA. The experiment is classed as protein-complex assay. The essentials:
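Vitronectin receptor ELISA on purified human placenta αvβ3 with biotinylated vitronectin as the ligand. Detection used alkaline phosphatase-labeled goat anti-biotin and p-nitrophenol phosphate. Compounds were tested up to 100 μM.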
With `N=C(N)c1ccc2oc(C(=O)NCCCCCCC(=O)O)cc2c1`, the negative logarithm of the IC50 (pIC50) is below 4.00.

For `N=C(N)c1ccc2c(C(=O)NCCCCCCC(=O)O)c[nH]c2c1`, the negative logarithm of the IC50 (pIC50) is below 4.00.

`N=C(N)c1ccc2c(C(=O)NCCCCCCC(=O)O)[nH]nc2c1` had a pIC50 below 4.00.
